Bounds are passed on as bounds.

Experiment [1] concerns Human immunodeficiency virus 1. The experiment is described as follows: Antiviral activity against Human immunodeficiency virus 1 HXB2 expressing protease M6 mutant infected in human MT4 cells after 5 days by MTT assay. It counts as functional, organism-based. To be noted: Human immunodeficiency virus 1, HXB2, MT4, 120 h. The procedure, abridged:
(§1)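 MT-4 cells (AIDS Research and Reference Reagent Program) exposed to 50% tissue culture infective doses (TCID₅₀) of virus with various concentrations of test compound for 5 days. MTT solution then added and absorbance measured. Mutant strains carry 10–17 resistance mutations with phenotypic resistance to marketed PIs; all include I84V except M7. IC₅₀ reported.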

Experiment [2] has as its system Human immunodeficiency virus 1. The experiment is described as follows: Antiviral activity against Human immunodeficiency virus 1 HXB2 expressing protease M10 mutant infected in human MT4 cells after 5 days by MTT assay. Format: functional, organism-based. To be noted: Human immunodeficiency virus 1, HXB2, MT4, 120 h. Background: Tetrazolium dyes change colour on reduction, which living cells bring about.

Experiment [3] is described as follows: Inhibition of Human immunodeficiency virus protease M10 mutant expressed in Escherichia coli using ArgGlu(EDANS)SerGlnAsnTyrProIleValGlnLys(DABCYL)Arg as substrate preincubated with compound for 0.5 to 1 min measured by fluorometric analysis at pH 6.5.
Experiment [4] in a line: Inhibition of Human immunodeficiency virus protease M8 mutant expressed in Escherichia coli using ArgGlu(EDANS)SerGlnAsnTyrProIleValGlnLys(DABCYL)Arg as substrate preincubated with compound for 0.5 to 1 min measured by fluorometric analysis at pH 6.5.
The test system of experiment [5] is Human immunodeficiency virus 1. Kind of experiment: Antiviral activity against Human immunodeficiency virus 1 HXB2 expressing protease M7 mutant infected in human MT4 cells after 5 days by MTT assay. Format: functional, organism-based. To be noted: Human immunodeficiency virus 1, HXB2, MT4, 120 h. In outline: as §1
A short description of experiment [6]: Inhibition of Human immunodeficiency virus protease M9 mutant expressed in Escherichia coli using ArgGlu(EDANS)SerGlnAsnTyrProIleValGlnLys(DABCYL)Arg as substrate preincubated with compound for 0.5 to 1 min measured by fluorometric analysis at pH 6.5.
Experiment [7] is described as follows: Inhibition of wild type Human immunodeficiency virus protease expressed in Escherichia coli using ArgGlu(EDANS)SerGlnAsnTyrProIleValGlnLys(DABCYL)Arg as substrate preincubated with compound for 0.5 to 1 min measured by fluorometric analysis at pH 6.5.
Experiment [8] concerns Human immunodeficiency virus 1. The experiment is described as follows: Antiviral activity against Human immunodeficiency virus 1 HXB2 expressing wild type protease infected in human MT4 cells after 5 days by MTT assay. It counts as functional, organism-based. To be noted: Human immunodeficiency virus 1, HXB2, MT4, 120 h.
For experiment [9], the system named is Human immunodeficiency virus 1. The experiment is described as follows: Antiviral activity against Human immunodeficiency virus 1 HXB2 expressing protease M8 mutant infected in human MT4 cells after 5 days by MTT assay. It counts as functional, organism-based. To be noted: Human immunodeficiency virus 1, HXB2, MT4, 120 h.
For experiment [10], the system named is Human immunodeficiency virus 1. Kind of experiment: Antiviral activity against Human immunodeficiency virus 1 HXB2 expressing protease M3 mutant infected in human MT4 cells after 5 days by MTT assay. Format: functional, organism-based. To be noted: Human immunodeficiency virus 1, HXB2, MT4, 120 h. The procedure, abridged: as §1
The subject of experiment [11] is Human immunodeficiency virus 1. Kind of experiment: Antiviral activity against Human immunodeficiency virus 1 HXB2 expressing protease M4 mutant infected in human MT4 cells after 5 days by MTT assay. Format: functional, organism-based. To be noted: Human immunodeficiency virus 1, HXB2, MT4, 120 h. In outline: as §1
Experiment [12] deals with Human immunodeficiency virus 1. The experiment is described as follows: Antiviral activity against Human immunodeficiency virus 1 HXB2 expressing protease M9 mutant infected in human MT4 cells after 5 days by MTT assay. To be noted: Human immunodeficiency virus 1, HXB2, MT4, 120 h. It counts as functional, organism-based.
Experiment [13] deals with Human immunodeficiency virus 1. The experiment is described as follows: Antiviral activity against Human immunodeficiency virus 1 HXB2 expressing protease M5 mutant infected in human MT4 cells after 5 days by MTT assay. Format: functional, organism-based. To be noted: Human immunodeficiency virus 1, HXB2, MT4, 120 h. In outline:
as §1

As to `COC(=O)N[C@H](C(=O)N[C@@H](Cc1ccccc1)[C@@H](O)CN(Cc1ccc(-c2ccccn2)cc1)NC(=O)[C@@H](NC(=O)OC)C(C)(C)C)C(C)(C)C` [ATAZANAVIR], the IC50 in experiment [1] was 430 nM; in [2], 3300 nM; in [5] it was 105 nM; in [8], 3.5 nM; in experiment [9], 750 nM; in experiment [10] it was 350 nM. The IC50 came out at 600 nM in experiment [11], 2500 nM in experiment [12] and 280 nM in [13]. The Ki in experiment [3] was 171 nM; in [4] it was 2.8 nM; in [6], 84 nM; in [7], less than 0.1 nM.

What is called IC50 is the concentration at which inhibition is half-maximal. Read a high IC50 as a need for much substance. Broadly, the Ki is the equilibrium dissociation constant of an inhibitor or competing ligand from its target.

The record behind these values is ChEMBL document CHEMBL2057112, “Enamino-oxindole HIV protease inhibitors” (Bioorg Med Chem Lett, 2012).
